Laboratory results taken from article PMC2156157 (The Journal of Cell Biology, 1999).
Ends that are not written are not given here. * marks the point of attachment. Biotin = O=C1N[C@H]2[C@H](CS[C@H]2CCCCC(=O)*)N1

Experiments:
[1] = tested on: c-Yes; type: cell-based, human; conditions: 16HBE14o− on transwell filters, mouse anti–c-Yes (1:100), XZ confocal
In short: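 16HBE14o− clones stably expressing GFP-YAP65 chimeras were selected with G418 and screened by fluorescence and anti-GFP blot. Cells were grown to confluence on transwell filters and fixed in 4% paraformaldehyde. After blocking (milk/BSA/0.1% Triton X-100, 3 h), they were stained with mouse anti-c-Yes (1:100) and fluorescent secondary antiserum, then scanned in XZ by confocal microscopy. At least two independent clones per line were analysed.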

[2] = tested on: GST-EBP50; test: GST-EBP50 affinity resin binding of radiolabeled proteins; set-up: species or system human; conditions: in vitro, conclusion from competition and resin binding
In short: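 GST-EBP50 (10 µg) on glutathione agarose was preincubated for 2 h with or without biotinylated C-terminal peptides. Peptides were given at 400 nM, or at increasing concentrations of YAP65 wild-type peptide. Incubation lasted 3 h at 4°C, followed by high-salt (1 M NaCl) and detergent washes. Bound and unbound fractions read by SDS-PAGE and phosphorimaging.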

[3] = tested on: GST-PDZ2 (PDZ2 of EBP50); test: GST-PDZ2 affinity resin binding of radiolabeled protein; set-up: species or system human
In short: (§1)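 GST or GST-EBP50, PDZ1 or PDZ2 fusion (10 µg) was immobilised on glutathione agarose. Binding ran in binding buffer + 0.1% Triton X-100 for 3 h at 4°C. Resin washed three times in TEE/1 M NaCl/1% Triton, then three times in binding buffer/1% Triton. Eluate acetone-precipitated; SDS-PAGE and phosphorimaging; ≥3 repeats.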

[4] = tested on: GST-PDZ1 (PDZ1 of EBP50); test: GST-PDZ1 affinity resin binding of radiolabeled protein; set-up: species or system human; conditions: 10 μg; radiolabeled full-length YAP65; 1 M NaCl washes
In short: as §1

[5] = tested on: GST; test: GST control resin binding of radiolabeled protein; conditions: 10 μg; radiolabeled full-length YAP65; 1 M NaCl washes
In short: as §1

[6] = tested on: GST-EBP50; test: GST-EBP50 pull-down from 16HBE14o− lysate, Western blot; type: binding, human; conditions: 10 μg GST-EBP50, 16HBE14o− lysate
In short: (§2)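 Human bronchial epithelial 16HBE14o− cells lysed in RIPA with 250 µM orthovanadate and protease inhibitors, then cleared at 40,000 g. GST or GST fusion protein (10 µg) on glutathione agarose was incubated with lysate (100 µg or ~200 µg) in binding buffer + 0.1% Triton X-100 for 3 h at 4°C. Washes: TEE/1 M NaCl/1% Triton, then binding buffer. Bound protein detected by 10% SDS-PAGE and immunoblot; ≥3 repeats.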

[7] = tested on: GST; test: GST control pull-down from 16HBE14o− lysate, Western blot; type: binding; conditions: 10 μg GST
In short: as §2

[8] = tested on: apical membrane of airway epithelial cells; type: cell-based, human; conditions: 16HBE14o− cells on transwell filters 7–10 d after confluence, confocal
In short: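 Samples were 16HBE14o− filters (7–10 d post-confluence) or primary nasal cultures (air-liquid interface, 40–50 d). Fixation was 4% paraformaldehyde, 5–20 min, room temperature. Blocking used milk/BSA/Triton (16HBE14o−) or 10–20% goat serum (primary). Primary antisera ran 4–12 h: ezrin 1:300, ZO-1 1:200, EBP50 1:500 or 1:200, YAP65 1:300 or 1:200. Primary cultures also got 70 nM FITC-phalloidin. Texas red/FITC secondaries, XZ confocal imaging.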

[9] = tested on: SH3 domain of c-Src and c-Yes; conditions: biochemical assays; ref Sudol 1994; cited from earlier work
[10] = tested on: GST-EBP50; test: blot overlay, GST-EBP50; type: binding, human; conditions: blot overlay assays (not shown)
[11] = tested on: GST-PDZ2; test: GST-PDZ2 pull-down from 16HBE14o− lysate, Western blot; type: binding, human; conditions: 10 μg GST-PDZ2, ∼200 μg 16HBE14o− lysate
In short: (§3)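 GST fusion protein (10 μg) immobilized on glutathione agarose and incubated 3 h at 4°C with ~200 μg 16HBE14o− lysate. Lysate made in RIPA with 250 μM orthovanadate and protease inhibitors, cleared at 40,000 g, and diluted in binding buffer + 0.1% Triton X-100. Beads washed in TEE/1 M NaCl/1% Triton, then in binding buffer/1% Triton. Eluates run on SDS-PAGE and Western blotted; each assay run at least three times.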

[12] = tested on: GST-PDZ1; test: GST-PDZ1 pull-down from 16HBE14o− lysate, Western blot; type: binding, human; conditions: 10 μg GST-PDZ1, ∼200 μg 16HBE14o− lysate
In short: as §3

Substance: GFP-YAP65/−4: GFP fused with YAP65 lacking the last four amino acids
- c-Yes distribution in cells stably overexpressing the chimera [1]: a significant amount of c-Yes was redistributed to the lateral cell borders

Substance: YAP65: Yes-associated protein 65; full-length human, in vitro translated, or endogenous
- affinity for EBP50 [2]: appear to bind EBP50 with high affinity
- association with GST-PDZ2 ([3]; 10 μg, radiolabeled full-length YAP65, 1 M NaCl washes): associated with GST-EBP50 and GST-PDZ2 of EBP50
- association with GST-PDZ1 [4]: not with GST or GST-PDZ1
- association with GST [5]: not with GST or GST-PDZ1
- association with GST-EBP50 from lysate [6]: bound to the GST-EBP50 beads
- association with GST from lysate [7]: not to GST beads
- localization of endogenous protein [8]: preferentially accumulated at the apical membrane
- binding to SH3 domain of c-Src and c-Yes [9]: bind the SH3 domain of c-Src and c-Yes, although the affinity for c-Yes was greater

Substance: YAPwt: the COOH-terminal 10 amino acids of YAP65 (Biotin-SGSGLDKESFLTWL)
- binding to GST-EBP50 in blot overlay [10]: bound GST-EBP50
- preferential binding to PDZ2 versus PDZ1 ([3]; GST fusion proteins of PDZ1 and PDZ2, pull-down (Fig. 5 C), discussion statement): preferential binding of YAP65 to PDZ2

Substance: c-Yes: nonreceptor tyrosine kinase of the Src family
- association with GST-EBP50 from lysate [6]: easily visualized in the bound fraction of GST-EBP50 and GST-PDZ2 affinity resins
- association with GST-PDZ2 from lysate [11]: easily visualized in the bound fraction of GST-EBP50 and GST-PDZ2 affinity resins
- association with GST-PDZ1 from lysate [12]: no c-Yes was found to associate with GST or with GST-PDZ1
- association with GST from lysate [7]: no c-Yes was found to associate with GST or with GST-PDZ1
